Results: ChEMBL document CHEMBL1134691, “3-Phenyl-5-acyloxymethyl-2H,5H-furan-2-ones: synthesis and biological activity of a novel group of potential antifungal drugs” (2001)
≈ marks a conversion by molar mass, not a printed value.

Assays:
Format in all cases: functional
[1] = test system: Candida tropicalis; assay: Inhibition of Candida tropicalis 156 growth for 48 hours in vitro.
Summary of the method: (§1)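 NCCLS M27-A broth microdilution in RPMI 1640 with L-glutamine and 0.165 M MOPS, pH 7.0. Isolates kept on Sabouraud dextrose agar. Inoculum 5 × 10^3 cfu/mL final. Compounds were diluted in DMSO (≤2% final) and tested in 2-fold dilutions of 1000–0.24 µmol/L. Incubation at 35 °C, OD540 read at 24 and 48 h. MIC = 80% growth inhibition versus control; assays run twice in duplicate.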

[2] = test system: Lichtheimia corymbifera; assay: In vitro inhibition of Absidia corymbifera 272 growth for 24 hours.
Summary of the method: (§2)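 Filamentous isolates tested by microdilution per NCCLS M27-A in RPMI 1640 plus L-glutamine, buffered with 0.165 M MOPS to pH 7.0. Final inoculum 5 × 10^3 cfu/mL. Compounds in DMSO (final ≤2%), 2-fold series over 1000–0.24 µmol/L. Plates held at 35 °C and read visually after 24 and 48 h. MIC taken as 80% inhibition of control growth; determined twice in duplicate.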

[3] = test system: Candida albicans; assay: Inhibition of Candida albicans ATCC 90028 for 24 hours in vitro.; conditions: Candida albicans, ATCC 90028, 24 h; read-out: MIC; summary of the method: as §1
[4] = test system: Clavispora lusitaniae; assay: Inhibition of Candida lusitaniae 2446/I growth for 48 hours in vitro.; conditions: Clavispora lusitaniae, 48 h; read-out: MIC; summary of the method: as §1
[5] = test system: Candida albicans; assay: Inhibition of Candida albicans ATCC 44859 growth for 24 hours in vitro.; conditions: Candida albicans, ATCC 44859, 24 h; read-out: MIC; summary of the method: as §1
[6] = test system: Clavispora lusitaniae; assay: Inhibition of Candida lusitaniae 2446/I growth for 24 hours in vitro.; conditions: Clavispora lusitaniae, 24 h; read-out: MIC; summary of the method: as §1
[7] = test system: Candida parapsilosis; assay: Inhibition of Candida parapsilosis ATCC 22019 growth for 24 hours in vitro.; conditions: Lodderomyces parapsilosis, ATCC 22019, 24 h; read-out: MIC; summary of the method: as §1
[8] = test system: Pichia kudriavzevii; assay: Inhibition of Candida krusei ATCC 6258 growth for 24 hours in vitro.; summary of the method: as §1
[9] = test system: Pichia kudriavzevii; assay: Inhibition of Candida krusei E28 growth for 48 hours in vitro.; summary of the method: as §1
[10] = test system: Aspergillus fumigatus; assay: Inhibition of Aspergillus fumigatus 231 growth for 48 hours in vitro.; conditions: Aspergillus fumigatus, 48 h; read-out: MIC; summary of the method: as §2
[11] = test system: Pichia kudriavzevii; assay: Inhibition of Candida krusei ATCC 6258 growth for 48 hours in vitro.; summary of the method: as §1
[12] = test system: Lichtheimia corymbifera; assay: In vitro inhibition of Absidia corymbifera 272 growth for 48 hours.; conditions: Lichtheimia corymbifera, 48 h; read-out: MIC; summary of the method: as §2
[13] = test system: Candida parapsilosis; assay: Inhibition of Candida parapsilosis ATCC 22019 growth for 48 hours in vitro.; conditions: Lodderomyces parapsilosis, ATCC 22019, 48 h; read-out: MIC; summary of the method: as §1
[14] = test system: Candida albicans; assay: Inhibition of Candida albicans ATCC 90028 for 48 hours in vitro.; conditions: Candida albicans, ATCC 90028, 48 h; read-out: MIC; summary of the method: as §1
[15] = test system: Pichia kudriavzevii; assay: Inhibition of Candida krusei E28 growth for 24 hours in vitro.; conditions: Pichia kudriavzevii, 24 h; read-out: MIC; summary of the method: as §1
[16] = test system: Candida albicans; assay: Inhibition of Candida albicans ATCC 44859 growth for 48 hours in vitro.; conditions: Candida albicans, ATCC 44859, 48 h; read-out: MIC; summary of the method: as §1
[17] = test system: Nakaseomyces glabratus; assay: Inhibition of Candida glabrata 20/I growth for 48 hours in vitro.; summary of the method: as §1
[18] = test system: Nakaseomyces glabratus; assay: Inhibition of Candida glabrata 20/I growth for 24 hours in vitro.; summary of the method: as §1
[19] = Lichtheimia corymbifera, 24 h, read-out: MIC
[20] = Pichia kudriavzevii, ATCC 6258, 24 h, read-out: MIC
[21] = Pichia kudriavzevii, 48 h, read-out: MIC
[22] = Pichia kudriavzevii, ATCC 6258, 48 h, read-out: MIC

Compound | MIC [3] [µM] | MIC [4] [µM] | MIC [5] [µM] | MIC [6] [µM] | MIC [7] [µM] | MIC [10] [µM] | MIC [12] [µM] | MIC [13] [µM] | MIC [14] [µM] | MIC [15] [µM] | MIC [16] [µM] | MIC [2, 19] [µM] | MIC [8, 20] [µM] | MIC [9, 21] [µM] | MIC [11, 22] [µM] | other results
CC(C)(C)C(=O)OCC1C=C(c2ccc(Cl)c(Cl)c2)C(=O)O1 (stereo in doubt; (-)2c) | 3.91 (≈ 1.34 µg/mL) | 7.81 (≈ 2.68 µg/mL) | 1.95 (≈ 0.669 µg/mL) | 3.91 (≈ 1.34 µg/mL) | 7.81 (≈ 2.68 µg/mL) | 7.81 (≈ 2.68 µg/mL) | 62.5 (≈ 21.5 µg/mL) | 15.6 (≈ 5.36 µg/mL) | 7.81 (≈ 2.68 µg/mL) | 7.81 (≈ 2.68 µg/mL) | 3.91 (≈ 1.34 µg/mL) | – | – | – | – | MIC [1]: 5.36 uM l-1; MIC [2]: 5.36 uM l-1; MIC [8]: 2.68 uM l-1; MIC [9]: 5.36 uM l-1; MIC [11]: 10.73 uM l-1
C[C@@H]1[C@H](O)[C@@H](C)/C=C/C=C/C=C/C=C/C=C/C=C/C=C/[C@H](O[C@@H]2O[C@H](C)[C@@H](O)[C@H](N)[C@@H]2O)C[C@@H]2O[C@](O)(C[C@@H](O)C[C@@H](O)[C@H](O)CC[C@@H](O)C[C@@H](O)CC(=O)O[C@H]1C)C[C@H](O)[C@H]2C(=O)O [AMPHOTERICIN B] | 2.16 (≈ 2 µg/mL) | 2.16 (≈ 2 µg/mL) | 1.08 (≈ 0.998 µg/mL) | 2.16 (≈ 2 µg/mL) | 2.16 (≈ 2 µg/mL) | 0.54 (≈ 0.499 µg/mL) | 2.16 (≈ 2 µg/mL) | 2.16 (≈ 2 µg/mL) | 2.16 (≈ 2 µg/mL) | 2.16 (≈ 2 µg/mL) | 1.08 (≈ 0.998 µg/mL) | 2.16 (≈ 2 µg/mL) | 2.16 (≈ 2 µg/mL) | 4.33 (≈ 4 µg/mL) | 4.33 (≈ 4 µg/mL) | MIC [17]: 2 µg/mL (≈ 2.16 µM); MIC [18]: 2 µg/mL (≈ 2.16 µM)
CC(=O)N1CCN(c2ccc(OCC3COC(Cn4ccnc4)(c4ccc(Cl)cc4Cl)O3)cc2)CC1 (stereo not drawn) [KETOCONAZOLE] | < 0.056 | 0.11 (≈ 0.0585 µg/mL) | 0.11 (≈ 0.0585 µg/mL) | 0.056 (≈ 0.0298 µg/mL) | 0.11 (≈ 0.0585 µg/mL) | 15.6 (≈ 8.31 µg/mL) | 31.2 (≈ 16.6 µg/mL) | 0.11 (≈ 0.0585 µg/mL) | < 0.056 | 3.91 (≈ 2.08 µg/mL) | 0.11 (≈ 0.0585 µg/mL) | 31.2 (≈ 16.6 µg/mL) | 1.96 (≈ 1.04 µg/mL) | 3.91 (≈ 2.08 µg/mL) | 1.96 (≈ 1.04 µg/mL) | –
